{"source": "ChEMBL document CHEMBL1149647", "about": "“Structure-based design of TACE selective inhibitors: manipulations in the S1'-S3' pocket” (Bioorg Med Chem, 2007)", "key": {"Collagenase 3": {"target": "Collagenase 3 (Homo sapiens, UniProt P45452)", "assay": "Inhibition of human recombinant MMP13", "procedure,_shortened": "(§1)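 Enzyme potency is expressed as IC50 in nM, reported as average ± SD.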"}, "[1]": {"target": "T1, Disintegrin and metalloproteinase domain-containing protein 17 (Homo sapiens, UniProt P78536)", "T1 sequence (P78536 whole entry, the tested form may be a part)": "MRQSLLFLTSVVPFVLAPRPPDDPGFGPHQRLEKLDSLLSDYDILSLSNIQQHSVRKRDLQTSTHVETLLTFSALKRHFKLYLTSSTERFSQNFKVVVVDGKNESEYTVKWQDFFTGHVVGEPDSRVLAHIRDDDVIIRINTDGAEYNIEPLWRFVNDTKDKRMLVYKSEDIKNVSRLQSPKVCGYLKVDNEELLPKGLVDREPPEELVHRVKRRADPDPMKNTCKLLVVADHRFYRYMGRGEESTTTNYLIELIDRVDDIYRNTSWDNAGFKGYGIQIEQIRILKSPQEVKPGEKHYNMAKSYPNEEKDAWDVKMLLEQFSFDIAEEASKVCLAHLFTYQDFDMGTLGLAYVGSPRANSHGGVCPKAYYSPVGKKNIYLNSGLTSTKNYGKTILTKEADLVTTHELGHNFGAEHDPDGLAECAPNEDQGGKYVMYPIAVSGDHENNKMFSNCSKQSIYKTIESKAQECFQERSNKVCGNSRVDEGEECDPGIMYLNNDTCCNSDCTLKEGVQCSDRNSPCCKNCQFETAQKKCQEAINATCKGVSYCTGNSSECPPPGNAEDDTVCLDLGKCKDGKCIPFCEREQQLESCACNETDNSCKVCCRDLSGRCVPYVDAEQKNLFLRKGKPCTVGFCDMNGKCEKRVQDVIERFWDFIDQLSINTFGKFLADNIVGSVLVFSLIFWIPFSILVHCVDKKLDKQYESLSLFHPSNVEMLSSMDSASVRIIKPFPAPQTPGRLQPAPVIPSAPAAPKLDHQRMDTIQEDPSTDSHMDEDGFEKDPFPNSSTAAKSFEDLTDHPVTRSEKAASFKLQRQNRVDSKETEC", "assay": "Inhibition of human TACE in human whole blood"}, "[2]": {"target": "T1, Disintegrin and metalloproteinase domain-containing protein 17", "assay": "Inhibition of human TACE expressed in CHO cells by FRET assay", "assay_type": "cell-based"}, "[3]": {"target": "72 kDa type IV collagenase (Homo sapiens, UniProt P08253)", "sequence (P08253 whole entry)": "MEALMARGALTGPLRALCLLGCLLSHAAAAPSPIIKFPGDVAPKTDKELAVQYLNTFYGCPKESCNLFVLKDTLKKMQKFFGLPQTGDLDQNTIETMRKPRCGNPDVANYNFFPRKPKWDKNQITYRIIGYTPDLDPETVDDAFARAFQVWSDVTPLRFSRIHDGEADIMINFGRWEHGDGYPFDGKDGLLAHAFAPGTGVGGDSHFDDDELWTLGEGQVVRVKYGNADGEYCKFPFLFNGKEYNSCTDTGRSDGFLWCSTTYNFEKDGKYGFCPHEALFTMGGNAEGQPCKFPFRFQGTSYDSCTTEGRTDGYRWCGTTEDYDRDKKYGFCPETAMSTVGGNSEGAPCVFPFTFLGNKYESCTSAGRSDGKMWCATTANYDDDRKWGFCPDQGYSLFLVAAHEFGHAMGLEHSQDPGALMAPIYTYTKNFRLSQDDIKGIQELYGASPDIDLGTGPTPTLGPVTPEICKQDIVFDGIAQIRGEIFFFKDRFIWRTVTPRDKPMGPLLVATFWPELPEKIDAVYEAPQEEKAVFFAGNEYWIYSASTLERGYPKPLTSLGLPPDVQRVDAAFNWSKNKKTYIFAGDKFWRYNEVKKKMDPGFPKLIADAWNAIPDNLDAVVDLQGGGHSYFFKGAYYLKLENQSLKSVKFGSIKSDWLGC", "assay": "Inhibition of human recombinant MMP2", "procedure,_shortened": "as §1"}, "Mus musculus": {"test_system": "Mus musculus", "assay": "Inhibition of LPS-induced TNFalpha production in BALB/CJ mouse at 25 mg/kg, po after 90 mins", "assay_type": "functional", "conditions": "1.5 h"}, "[4]": {"target": "Matrix metalloproteinase-14 (Homo sapiens, UniProt P50281)", "assay": "Inhibition of human recombinant MMP14"}, "Homo sapiens [5]": {"organism": "Homo sapiens", "assay": "Selectivity for TACE over MMP13"}, "Homo sapiens [6]": {"organism": "Homo sapiens", "assay": "Selectivity for TACE over MMP2"}}}
{"smiles": "CC#CCNc1ccc(S(=O)(=O)N2CCSC(C)(C)[C@@H]2C(=O)NO)cc1", "values": [{"measurement": "IC50", "setting": "Collagenase 3", "value": 30, "unit": "nM"}, {"measurement": "IC50", "setting": "[1]", "value": 3500, "unit": "nM"}, {"measurement": "IC50", "setting": "[2]", "value": 2.3, "unit": "nM"}, {"measurement": "IC50", "setting": "[3]", "value": 56, "unit": "nM"}]}
{"smiles": "CC#CCOc1ccc(S(=O)(=O)N2CCSC(C)(C)[C@@H]2C(=O)NO)cc1", "values": [{"measurement": "IC50", "setting": "[1]", "value": 300, "unit": "nM"}]}
{"smiles": "CC#CCNc1ccc(S(=O)(=O)CC2(C(=O)NO)CCN(C(=O)C(C)C)CC2)cc1", "values": [{"measurement": "IC50", "setting": "Collagenase 3", "value": 3200, "unit": "nM"}, {"measurement": "IC50", "setting": "[1]", "value": 3600, "unit": "nM"}, {"measurement": "IC50", "setting": "[2]", "value": 2.3, "unit": "nM"}, {"measurement": "IC50", "setting": "[3]", "value": 513, "unit": "nM"}, {"measurement": "inhibition in vivo at 25 mg/kg", "setting": "Mus musculus", "value": 72, "unit": "%"}, {"measurement": "IC50", "setting": "[4]", "value": 4890, "unit": "nM"}]}
{"smiles": "CC#CCNc1ccc(S(=O)(=O)CC2(C(=O)NO)CCN(C(=O)C(C)CC)CC2)cc1", "note": "(stereo not given)", "values": [{"measurement": "IC50", "setting": "Collagenase 3", "value": 2480, "unit": "nM"}, {"measurement": "IC50", "setting": "[1]", "value": 4900, "unit": "nM"}, {"measurement": "IC50", "setting": "[2]", "value": 3.5, "unit": "nM"}, {"measurement": "IC50", "setting": "[3]", "value": 1310, "unit": "nM"}, {"measurement": "IC50", "setting": "[4]", "value": 7050, "unit": "nM"}]}
{"smiles": "CC#CC(C)Oc1ccc(S(=O)(=O)CC2(C(=O)NO)CCN(S(=O)(=O)C(C)C)CC2)cc1", "note": "(stereo not given)", "values": [{"measurement": "IC50", "setting": "Collagenase 3", "value": 2910, "unit": "nM"}, {"measurement": "IC50", "setting": "[1]", "value": 31000, "unit": "nM"}, {"measurement": "IC50", "setting": "[2]", "value": 4, "unit": "nM"}, {"measurement": "Selectivity ratio", "setting": "Homo sapiens [5]", "value": 720}, {"measurement": "IC50", "setting": "[3]", "value": 4180, "unit": "nM"}, {"measurement": "Selectivity ratio", "setting": "Homo sapiens [6]", "value": 1000}]}
{"smiles": "CC#CCN(C)c1ccc(S(=O)(=O)CC2(C(=O)NO)CCN(C(=O)OC(C)(C)C)CC2)cc1", "values": [{"measurement": "IC50", "setting": "Collagenase 3", "value": 1600, "unit": "nM"}, {"measurement": "IC50", "setting": "[1]", "value": "> 50000", "unit": "nM"}, {"measurement": "IC50", "setting": "[2]", "value": 3.3, "unit": "nM"}]}
{"smiles": "CC(C)(C)OC(=O)N1CCC(CS(=O)(=O)c2ccc(NCC#CCO)cc2)(C(=O)NO)CC1", "values": [{"measurement": "IC50", "setting": "Collagenase 3", "value": 1040, "unit": "nM"}, {"measurement": "IC50", "setting": "[1]", "value": 25000, "unit": "nM"}, {"measurement": "IC50", "setting": "[2]", "value": 10, "unit": "nM"}, {"measurement": "IC50", "setting": "[3]", "value": 334, "unit": "nM"}]}
{"smiles": "CC#CCNc1ccc(S(=O)(=O)CC2(C(=O)NO)CCN(Cc3ccncc3)CC2)cc1", "values": [{"measurement": "IC50", "setting": "Collagenase 3", "value": 6880, "unit": "nM"}, {"measurement": "IC50", "setting": "[1]", "value": 7200, "unit": "nM"}, {"measurement": "IC50", "setting": "[2]", "value": 6.4, "unit": "nM"}, {"measurement": "IC50", "setting": "[3]", "value": 1530, "unit": "nM"}, {"measurement": "IC50", "setting": "[4]", "value": 4320, "unit": "nM"}]}
{"smiles": "CC#CCOc1ccc(S(=O)(=O)CC2(C(=O)NO)CCN(S(=O)(=O)C(C)C)CC2)cc1", "values": [{"measurement": "IC50", "setting": "Collagenase 3", "value": 157, "unit": "nM"}, {"measurement": "IC50", "setting": "[1]", "value": 1500, "unit": "nM"}, {"measurement": "IC50", "setting": "[2]", "value": 3, "unit": "nM"}, {"measurement": "Selectivity ratio", "setting": "Homo sapiens [5]", "value": 52}, {"measurement": "IC50", "setting": "[3]", "value": 280, "unit": "nM"}, {"measurement": "Selectivity ratio", "setting": "Homo sapiens [6]", "value": 93}, {"measurement": "IC50", "setting": "[4]", "value": 3640, "unit": "nM"}]}
{"smiles": "CC#CC(C)(C)Oc1ccc(S(=O)(=O)CC2(C(=O)NO)CCN(S(=O)(=O)C(C)C)CC2)cc1", "values": [{"measurement": "IC50", "setting": "Collagenase 3", "value": 12000, "unit": "nM"}, {"measurement": "IC50", "setting": "[1]", "value": "> 50000", "unit": "nM"}, {"measurement": "IC50", "setting": "[2]", "value": 27, "unit": "nM"}, {"measurement": "IC50", "setting": "[3]", "value": "> 1670", "unit": "nM"}]}
{"smiles": "CC#CCNc1ccc(S(=O)(=O)CC2(C(=O)NO)CCN(C(=O)c3ccccc3C)CC2)cc1", "values": [{"measurement": "IC50", "setting": "Collagenase 3", "value": 584, "unit": "nM"}, {"measurement": "IC50", "setting": "[1]", "value": 4800, "unit": "nM"}, {"measurement": "IC50", "setting": "[2]", "value": 2.5, "unit": "nM"}, {"measurement": "Selectivity ratio", "setting": "Homo sapiens [5]", "value": 499}, {"measurement": "IC50", "setting": "[3]", "value": 46, "unit": "nM"}, {"measurement": "IC50", "setting": "[4]", "value": 1000, "unit": "nM"}]}
{"smiles": "CC#CCNc1ccc(S(=O)(=O)CC2(C(=O)NO)CCN(C(=O)OC(C)(C)C)CC2)cc1", "values": [{"measurement": "IC50", "setting": "[1]", "value": 16000, "unit": "nM"}, {"measurement": "IC50", "setting": "[2]", "value": 1.6, "unit": "nM"}, {"measurement": "Selectivity ratio", "setting": "Homo sapiens [5]", "value": "> 400"}, {"measurement": "IC50", "setting": "[3]", "value": 120, "unit": "nM"}, {"measurement": "IC50", "setting": "[4]", "value": 2370, "unit": "nM"}]}
{"smiles": "CC#CCOc1ccc(S(=O)(=O)CC2(C(=O)NO)CCN(C(=O)OC(C)(C)C)CC2)cc1", "values": [{"measurement": "IC50", "setting": "Collagenase 3", "value": 135, "unit": "nM"}, {"measurement": "IC50", "setting": "[1]", "value": 14000, "unit": "nM"}, {"measurement": "IC50", "setting": "[2]", "value": 2, "unit": "nM"}]}
{"smiles": "CC#CCNc1ccc(S(=O)(=O)CC2(C(=O)NO)CCNCC2)cc1", "values": [{"measurement": "IC50", "setting": "[2]", "value": 64.5, "unit": "nM"}]}
{"smiles": "CC#CCNc1ccc(S(=O)(=O)CC2(C(=O)NO)CCN(C(=O)N(CC)CC)CC2)cc1", "values": [{"measurement": "IC50", "setting": "Collagenase 3", "value": 772, "unit": "nM"}, {"measurement": "IC50", "setting": "[1]", "value": 6400, "unit": "nM"}, {"measurement": "IC50", "setting": "[2]", "value": "< 1", "unit": "nM"}, {"measurement": "Selectivity ratio", "setting": "Homo sapiens [5]", "value": "> 750"}, {"measurement": "IC50", "setting": "[3]", "value": 216, "unit": "nM"}, {"measurement": "IC50", "setting": "[4]", "value": 3620, "unit": "nM"}]}
{"smiles": "CC#CCNc1ccc(S(=O)(=O)CC2(C(=O)NO)CCN(S(=O)(=O)C(C)C)CC2)cc1", "values": [{"measurement": "IC50", "setting": "Collagenase 3", "value": 2080, "unit": "nM"}, {"measurement": "IC50", "setting": "[1]", "value": 5000, "unit": "nM"}, {"measurement": "IC50", "setting": "[2]", "value": 2, "unit": "nM"}, {"measurement": "IC50", "setting": "[3]", "value": 97, "unit": "nM"}]}
